CHRM5 agonist = CHRM5 agonism in calcium assay. 0.19% of 360,000 active. P08912. activation, % at 3 µM. CHO-K1 hM5 cells, Fluo-8 calcium fluorescence; 0% DMSO wells, 100% maximal acetylcholine response;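 active means activation above the run's mean over test compounds plus 3 SD, cut at about 23% in these data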;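 further: signal is peak over basal fluorescence ratio across the kinetic read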
Target sequence (P08912 whole entry, looked up): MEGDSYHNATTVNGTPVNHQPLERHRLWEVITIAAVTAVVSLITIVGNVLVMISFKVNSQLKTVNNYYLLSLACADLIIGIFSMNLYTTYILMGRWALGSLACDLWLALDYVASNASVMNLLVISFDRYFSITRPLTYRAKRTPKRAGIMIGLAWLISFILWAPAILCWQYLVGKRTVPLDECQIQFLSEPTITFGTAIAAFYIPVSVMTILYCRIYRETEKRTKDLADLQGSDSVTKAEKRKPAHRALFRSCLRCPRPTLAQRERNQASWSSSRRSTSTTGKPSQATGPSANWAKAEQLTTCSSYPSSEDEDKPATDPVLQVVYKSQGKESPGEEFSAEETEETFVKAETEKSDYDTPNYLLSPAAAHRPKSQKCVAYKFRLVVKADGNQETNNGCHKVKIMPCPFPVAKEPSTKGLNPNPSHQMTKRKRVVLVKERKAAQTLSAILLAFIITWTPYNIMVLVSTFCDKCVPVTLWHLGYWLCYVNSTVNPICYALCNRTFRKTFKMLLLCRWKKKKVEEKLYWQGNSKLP
CHRM4 antagonist = antagonists of human muscarinic M4 receptor (CHRM4). P08173. CHO-hM4 cells, ACh EC80, Fluo-8 calcium fluorescence. inhibition, % at 3 µM. 0.73% of 360,000 active. AID 624125;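 active means inhibition above its plate's cutoff, the mean inhibition of sample wells plus 3 SD, cut at about 27% in these data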
CHRM4 agonist = agonists of human muscarinic M4 receptor (CHRM4) | P08173 | CHO-K1 hM4/Gqi5, Fluo-8 calcium fluorescence; vehicle 0%, full acetylcholine response 100% | activation, % at 3 µM | 0.14% of 360,000 active | AID 624127;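 active means activation above the run mean over all test wells plus 3 SD, cut at about 32% in these data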;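 further: peak over basal fluorescence ratio per well then scaled between controls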
M5 PAM = positive allosteric modulators of human muscarinic M5 receptor; activation, % at 3 µM; CHO-K1 hM5, Fluo-8 calcium, ACh EC20 PAM; 0% = ACh EC20, 100% = ACh EC100; 0.3% of 360,000 active; P08912; AID 624038;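 active means activation above the run cutoff, the mean activation of all test compounds plus 3 SD, cut at about 18% in these data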
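Probe or stimulus: acetylcholine, EC20 level; Assay system: human M5 receptor in CHO-K1 cells; Schedule: compound preincubation 140 s before EC20 acetylcholine addition; Technique: intracellular calcium via Fluo-8 fluorescence; Dosing: single-point, 3 µM nominal; Read-out basis: percent activation from peak-over-basal fluorescence ratio, scaled EC20-to-EC100 acetylcholine; Repeats: one well per compound, no replicates.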
M5 antag = blocks acetylcholine activation of human M5 receptor | P08912 | CHO-hM5 cells, Fluo-8 calcium fluorescence, ACh EC80 | inhibition, % at 3 µM | 0.59% of 360,000 active;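 active means inhibition above a per-plate cutoff, the mean of that plate's test compounds plus 3 SD, cut at about 27% in these data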
CHRM4 PAM = positive allosteric modulators of human muscarinic M4 receptor; P08173; CHO-K1 hM4/Gqi5, Fluo-8 calcium fluorescence, ACh EC20; 0% = ACh EC20, 100% = maximal ACh; activation, % at 3 µM; 0.4% of 360,000 active; AID 624126;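 active means activation above its plate's cutoff, the mean activation of sample wells plus 3 SD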
Each line names hits and unclear results; the compound was inactive in the other large screens; ! = not active in a repeat. Shown are actives, neighbours in structure and some others; about 1.9% of the full set was active somewhere.

O=C(NN1C(=O)NC2(CCCCC2)C1=O)c1ccc(-c2ccc(Cl)cc2)o1	none
Cc1cccc(NC(=O)CCCNC(=O)c2ccc(Cl)cc2)n1	none
Cc1ccc2c(c1)cc1c(=O)n(CC(=O)N(C)c3ccccc3)nc(C)n12	CHRM4 PAM 16
COc1ccc(NC2=NCCC(=O)N2Cc2cccs2)cc1	none
CCN(CC)CCOC(=O)c1ccc(NC(=O)c2ccc(Cl)c(S(=O)(=O)N3CCCCCC3)c2)cc1	CHRM4 antagonist 36, M5 antag 37
O=C(Nc1cccc(-c2cccc(Cl)c2)c1)C1CCN(Cc2nccs2)CC1	none
Cc1ccc2c(c1)C(=O)C(=O)N2Cc1ccc(Br)cc1	CHRM5 agonist 31
COc1cc(C=NN2CCCCC2)cc(OC)c1OC	CHRM5 agonist 27
Cc1cc(NC(=O)c2cc3ccccc3o2)ccc1NC(=O)c1ccccc1	none
O=[N+]([O-])c1cnccc1-n1nnc2ccccc21	none
Clc1ccc(OCc2nnc(SCCN3CCCCC3)n2Cc2ccco2)cc1	CHRM4 antagonist 58
COc1ccc(-n2ncc3c2CC(C)(C)CC3NC(=O)CCn2cncn2)cc1 (stereo unspecified)	none
CNC(C)C(=O)NC(C(=O)NC(C)C(=O)Nc1cccc2ccccc12)C(C)C (stereo unspecified)	CHRM4 PAM 18.4
CCCCc1ccc(N/C(N)=N/c2nc(C)cc(C)n2)cc1	CHRM5 agonist 51, CHRM4 antagonist 87, CHRM4 agonist 114, M5 antag 77
O=C(CC1CCCCC1)NCc1ccccn1	none
Cc1ccc(S(=O)(=O)Nc2cccc3cccnc23)cc1	CHRM4 antagonist 32
COc1cc(C(=O)NCC2(N(C)C)CCCCC2)ccc1OCc1ccccc1	none
COc1ccc(N=Nc2ccc(O)c3ncccc23)cc1	none
OC1(C#CCCN2CCCCC2)c2ccccc2-c2ccccc21	CHRM4 antagonist 56, M5 antag 90
CCOC(=O)Cn1c2c(c(=N)c3ccccc31)CCC2	M5 PAM 19
c1ccc(Nc2nc(-c3ccncc3)nc3ccccc23)cc1	none
CN(C)S(=O)(=O)c1ccc(C(=O)N2CCN=C2SCc2cccnc2)cc1	CHRM4 PAM 19
CCOc1ccc(S(=O)(=O)N2CCOCC2)cc1NC(=O)CSCc1ccc(C)cc1	none
O=C(N/N=C/c1ccco1)C1CC1(c1ccccc1)c1ccccc1 (stereo unspecified)	CHRM4 antagonist 28
CCNc1nc(NC(C)C)nc(N(C)C#N)n1	none
Cc1ccc(CN2CCC(CNC(=O)C3CCCN(c4ncnc5c4nc4n5CCCCC4)C3)CC2)cc1 (stereo unspecified)	CHRM4 antagonist 38
OC[C@H]1O[C@@H](c2nc(-c3ccc(C4OCCO4)cc3)no2)[C@H](O)[C@@H]1O	none
O=c1ccc2cc(O)c(O)cc2o1	CHRM5 agonist 24.9
COc1ccc(-n2nnnc2C(c2cccs2)N2CCN(C/C=C/c3ccccc3)CC2)cc1 (stereo unspecified)	M5 antag 47
Cc1cc(/C=C2/NC(=O)NC2=O)c(C)n1-c1ccccn1	none
CCOc1cc(/C=C2\COc3ccccc3C2=O)cc(Br)c1OCC(=O)N(C)C	CHRM4 antagonist 29
CCN(CC)CCN(C(=O)c1ccc([N+](=O)[O-])cc1)c1nc2ccc(OC)cc2s1	CHRM4 PAM 32
CCOc1ccc2c(c1)c(N=O)c(O)n2C	M5 PAM 19.7
Cc1nc2ccc(NS(=O)(=O)c3ccc(F)c(F)c3)cc2s1	none
Cc1cc(C)n2nc(SCC(=O)NC3CCCC(C)C3C)nc2n1 (stereo unspecified)	none
O=C(Nc1ccc(Cl)cc1)[C@@H]1[C@@H]2C(=O)N(c3ccc4ccccc4c3)C(=O)[C@@H]2[C@H]2C=CC=NN21	M5 PAM 32.1
CCOc1cc(/C=N\NC(=O)CC(=O)NCCc2ccccc2)ccc1O	M5 antag 29
CN(C)c1nc(-c2ccccc2)c2cc(Cl)ccc2n1	none
O=C(O)CSc1cc(C(=O)c2ccccc2O)cn2c(=O)c3c4c(sc3nc12)CCCC4	CHRM4 PAM 33
CCc1ccc(C(C#N)=CC=Cc2ccccc2)cc1	none
CN(C)CCC=C1c2ccccc2CCc2ccccc21	CHRM4 antagonist 95, M5 antag 99
Cc1ccc(CNC(=O)COC(=O)c2ccc(S(=O)(=O)N3CCCC3)cc2)cc1	M5 PAM 22.4
CC(C)=C[C@H]1C[C@H](C)[C@H]2CC[C@H](C)c3c(O)c(O[C@H]4OC[C@H](O)[C@@H](O)[C@@H]4O)c(C)c1c32	none
O=[N+]([O-])/C=C/c1cn(Cc2ccc(Cl)cc2)c2ccccc12	M5 antag 33
Cc1ccc(S(=O)(=O)N2CCC(C(=O)NCCCN3CCCC3=O)CC2)cc1	none
CCc1c(O)nc(SCC(=O)Nc2ccc(Cl)cc2)n(-c2ccccc2)c1=O	CHRM4 PAM 17
CCN1C(=O)[C@H]2[C@@H](c3ccc(C)cc3)N3C(=O)N(c4ccc(OC)cc4)C(=O)[C@@]3(Cc3ccc(Cl)cc3)[C@H]2C1=O	CHRM4 PAM 31.2
Cc1ccc(CC2C(=O)N(c3ccc(C)cc3)C(=O)C2C)cc1 (stereo unspecified)	none
CCN(CC(=O)Nc1c(F)cccc1F)C(=O)CCN1C(=O)C2CCCCC2C1=O (stereo unspecified)	none
CCOC(=O)c1cn(Cc2ccccc2)c(C(=O)OC(C)(C)C)c1O	CHRM4 agonist 81
Cc1ccc(/C=C/C(=O)NC2CCCCCCC2)o1	CHRM4 PAM 28
CCN(CC)c1ccc(/C=C(/C#N)C(=O)NCc2ccccc2)o1	CHRM5 agonist 30
CN1C(CC(=O)Nc2ccc(Cl)cc2Cl)c2ccccc2CC1(C)C (stereo unspecified)	CHRM4 antagonist 29
Cc1ccc(S(=O)(=O)N2c3ccccc3OC(C(=O)OC(C)(C)C)(C(=O)OC(C)(C)C)C2CC(=O)c2ccccc2)cc1 (stereo unspecified)	none
Cc1cc(C)c2nc(NNC(=O)c3ccc(S(=O)(=O)N4CCc5ccccc5C4)cc3)sc2c1	CHRM5 agonist 59
CC1(C(=O)NS(=O)(=O)c2ccc(Cl)s2)CCN1C(=O)c1ccccc1CCc1ccccc1 (stereo unspecified)	none
CCN1CCCC1CN(Cc1cc2c(C)cc(C)cc2[nH]c1=O)C(=O)NC1CCCCC1 (stereo unspecified)	CHRM4 antagonist 35.6
COc1ccc(OC)c(/C=C2\NC(=O)NC2=O)c1	none
